Measured values reported in ChEMBL document CHEMBL1144004, “Synthesis of (nor)tropeine (di)esters and allosteric modulation of glycine receptor binding” (Bioorg Med Chem, 2008).

species on record: Rattus norvegicus; assay: Displacement of [3H]strychnine from Wistar rat glycine receptor in spinal cord membrane; format: cell membranes
In short: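 Male Wistar rat spinal cord crude synaptic membranes, washed in 50 mM Tris-HCl pH 7.4 and pre-spun in buffer with 200 mM KSCN. Binding in 50 mM Tris-HCl plus 200 mM KSCN with 3 nM [3H]strychnine, 0 °C for 35 min. Duplicate aliquots were vacuum-filtered on GF/B filters and counted by scintillation. Nonspecific binding was taken with 2 mM glycine. Displacement curves were fitted (Eq. 2) for K_A and α; 3–6 experiments.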

First: O=C(OC1CC2CCC(C1)N2)c1c[nH]c2ccccc12 (stereo not drawn) [NORTROPISETRON]
Second: O=C(O[C@@H]1C[C@H]2CC[C@@H](C1)N2)c1cccnc1
The K of the first is 4.8-fold lower: 0.017 µM for the first, 0.082 µM for the second.

Going from CN1[C@@H]2CC[C@H]1C[C@H](OC(=O)c1cccc(C(=O)O[C@H]3C[C@H]4CC[C@@H](C3)N4C)c1)C2 to CN1[C@@H]2CC[C@H]1C[C@H](OC(=O)c1ccc(C(=O)O[C@H]3C[C@H]4CC[C@@H](C3)N4C)cc1)C2, the K rises from 0.197 µM to 24.6 µM (120-fold).

Going from CN1[C@@H]2CC[C@H]1C[C@H](OC(=O)c1ccc(Cl)nc1)C2 to CN1[C@@H]2CC[C@H]1C[C@H](OC(=O)c1cccnc1)C2, the K falls from 5.7 µM to 2.2 µM (2.6-fold).

Going from O=C(O[C@@H]1C[C@@H]2N[C@H](C1)[C@@H]1O[C@@H]12)[C@H](CO)c1ccccc1 to O=C(O[C@H]1C[C@H]2CC[C@@H](C1)N2)C1c2ccccc2Oc2ccccc21, the K falls from 8 µM to 3.1 µM (2.6-fold).

First: CN1[C@@H]2CCC[C@H]1C[C@H](OC(=O)/C=C/C(=O)O[C@@H]1C[C@H]3CCC[C@@H](C1)N3C)C2
Second: CN1[C@@H]2CC[C@H]1C[C@@H](OC(=O)/C=C/C(=O)O[C@H]1C[C@H]3CC[C@@H](C1)N3C)C2
The K of the first is 2.8-fold higher: 20.8 µM for the first, 7.5 µM for the second.

CCN1[C@@H]2CC[C@H]1C[C@@H](OC(=O)CCC(=O)O[C@H]1C[C@H]3CC[C@@H](C1)N3CC)C2 gave a K greater than 100 µM.

molecular target: not listed separately; assay: (§1) Displacement of [3H]strychnine from Wistar rat glycine receptor in spinal cord membrane in presence of 10 uM glycine; format: cell membranes
In short: (§2)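 Rat spinal cord synaptic membrane [3H]strychnine (3 nM) binding in 50 mM Tris-HCl/200 mM KSCN, 0 °C, 35 min, with 10 μM glycine present during test-ligand displacement. Filtration on GF/B, scintillation counting. Nonspecific binding was defined by 2 mM glycine. IC50 and slope come from concentration-displacement curves; three experiments.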

Compound O=C(OC1CC2CCC(C1)N2)c1c[nH]c2ccccc12 (stereo not drawn) [NORTROPISETRON] has an IC50 of 9.3 nM.

species on record: Rattus norvegicus; assay: as §1; format: cell membranes; in short: as §2

O=C(OC1CC2CCC(C1)N2)c1c[nH]c2ccccc12 (stereo not drawn) [NORTROPISETRON] gave an Activity of 60%.
